# Tests used:
# Assay type in all cases: functional
# [1] = Growth inhibition of human LOXIMVI cells after 48 hrs by sulforhodamine B assay; conditions: LOX IMVI
# Outline: (§1)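 Five-dose testing against a 60-line human tumor cell panel. GI50 is the drug concentration giving a 50% reduction in net protein increase relative to untreated control cells.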
# [2] = Growth inhibition of human RPMI8226 cells after 48 hrs by sulforhodamine B assay; conditions: RPMI-8226, 48 h
# Outline: (§2)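 Five-dose concentration series run across a panel of 60 human tumour cell lines. GI50 is taken as the drug concentration giving a 50% reduction in net protein increase relative to untreated control cells.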
# MDA-MB-435 = test: Growth inhibition of human MDA-MB-435 cells after 48 hrs by sulforhodamine B assay; conditions: MDA-MB-435, 48 h; outline: as §1
# [3] = Growth inhibition of human UACC62 cells at 10 uM after 48 hrs by sulforhodamine B assay; conditions: UACC-62, 48 h, values are per cent of control
# CCRF-CEM [4] = test: Growth inhibition of human CCRF-CEM cells at 10 uM after 48 hrs by sulforhodamine B assay; conditions: values are per cent of control
# MCF7 [5] = test: Growth inhibition of human MCF7 cells at 10 uM after 48 hrs by sulforhodamine B assay; conditions: MCF7, 48 h, values are per cent of control
# [6] = Growth inhibition of human OVCAR3 cells after 48 hrs by sulforhodamine B assay; conditions: OVCAR-3, 48 h; outline: as §2
# [7] = Growth inhibition of human HL-60(TB) cells at 10 uM after 48 hrs by sulforhodamine B assay; conditions: HL-60, 48 h, values are per cent of control
# [8] = Growth inhibition of human IGROV1 cells at 10 uM after 48 hrs by sulforhodamine B assay; conditions: IGROV-1, 48 h, values are per cent of control
# [9] = Growth inhibition of human MOLT4 cells after 48 hrs by sulforhodamine B assay; conditions: MOLT-4, 48 h; outline: as §2
# [10] = Growth inhibition of human RPMI8226 cells at 10 uM after 48 hrs by sulforhodamine B assay; conditions: RPMI-8226, 48 h, values are per cent of control
# A549 = test: Growth inhibition of human A549/ATCC cells after 48 hrs by sulforhodamine B assay; conditions: A549, 48 h; outline: as §1
# A498 = test: Growth inhibition of human A498 cells after 48 hrs by sulforhodamine B assay; conditions: A498, 48 h; outline: as §1
# SK-MEL-5 = test: Growth inhibition of human SK-MEL-5 cells after 48 hrs by sulforhodamine B assay; conditions: SK-MEL-5, 48 h; outline: as §2
# [11] = Growth inhibition of human HCC2998 cells at 10 uM after 48 hrs by sulforhodamine B assay; conditions: HCC 2998, 48 h, values are per cent of control
# SR [12] = test: Growth inhibition of human SR cells at 10 uM after 48 hrs by sulforhodamine B assay; conditions: values are per cent of control
# NCI-H23 [13] = test: Growth inhibition of human NCI-H23 cells at 10 uM after 48 hrs by sulforhodamine B assay; conditions: NCI-H23, 48 h, values are per cent of control
# Malme-3M = test: Growth inhibition of human MALME-3M cells at 10 uM after 48 hrs by sulforhodamine B assay; conditions: values are per cent of control
# [14] = Growth inhibition of human UACC257 cells at 10 uM after 48 hrs by sulforhodamine B assay; conditions: UACC-257, 48 h, values are per cent of control
# [15] = Growth inhibition of human IGROV1 cells after 48 hrs by sulforhodamine B assay; conditions: IGROV-1, 48 h; outline: as §1
# NCI-H522 [16] = test: Growth inhibition of human NCI-H522 cells after 48 hrs by sulforhodamine B assay; conditions: NCI-H522, 48 h; outline: as §2
# CCRF-CEM [17] = test: Growth inhibition of human CCRF-CEM cells after 48 hrs by sulforhodamine B assay; outline: as §1
# 786-0 = test: Growth inhibition of human 786-0 cells after 48 hrs by sulforhodamine B assay; conditions: 786-0, 48 h; outline: as §1
# [18] = Growth inhibition of human SW620 cells after 48 hrs by sulforhodamine B assay; conditions: SW-620, 48 h; outline: as §2
# MDA-MB-231 = test: Growth inhibition of human MDA-MB-231 cells after 48 hrs by sulforhodamine B assay; conditions: MDA-MB-231, 48 h; outline: as §1
# [19] = Growth inhibition of human PC3 cells at 10 uM after 48 hrs by sulforhodamine B assay; conditions: PC-3, 48 h, values are per cent of control
# KM12 = test: Growth inhibition of human KM12 cells after 48 hrs by sulforhodamine B assay; conditions: KM12, 48 h; outline: as §1
# [20] = Growth inhibition of human UO31 cells after 48 hrs by sulforhodamine B assay; conditions: UO-31, 48 h
# Outline: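 Five-dose testing across the 60-line human tumour cell panel. GI50 is the drug concentration that gives a 50% reduction in net protein increase relative to control cells.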
# NCI-H522 [21] = test: Growth inhibition of human NCI-H522 cells at 10 uM after 48 hrs by sulforhodamine B assay; conditions: NCI-H522, 48 h, values are per cent of control
# [22] = Growth inhibition of human Hs 578T cells at 10 uM after 48 hrs by sulforhodamine B assay; conditions: values are per cent of control
# NCI-H23 [23] = test: Growth inhibition of human NCI-H23 cells after 48 hrs by sulforhodamine B assay; conditions: NCI-H23, 48 h; outline: as §2
# [24] = Growth inhibition of human HCT15 cells at 10 uM after 48 hrs by sulforhodamine B assay; conditions: HCT-15, 48 h, values are per cent of control
# [25] = Growth inhibition of human HCT116 cells after 48 hrs by sulforhodamine B assay; conditions: HCT-116, 48 h; outline: as §1
# [26] = Growth inhibition of human HOP92 cells at 10 uM after 48 hrs by sulforhodamine B assay; conditions: HOP-92, 48 h, values are per cent of control
# [27] = Growth inhibition of human MOLT4 cells at 10 uM after 48 hrs by sulforhodamine B assay; conditions: MOLT-4, 48 h, values are per cent of control
# MDA-MB-468 = test: Growth inhibition of human MDA-MB-468 cells after 48 hrs by sulforhodamine B assay; conditions: MDA-MB-468, 48 h; outline: as §1
# [28] = Growth inhibition of human PC3 cells after 48 hrs by sulforhodamine B assay; conditions: PC-3, 48 h; outline: as §2
# MCF7 [29] = test: Growth inhibition of human MCF7 cells after 48 hrs by sulforhodamine B assay; conditions: MCF7, 48 h; outline: as §1
# [30] = Growth inhibition of human SNB19 cells after 48 hrs by sulforhodamine B assay; conditions: SNB-19, 48 h; outline: as §2
# [31] = Growth inhibition of human Hs 578T cells after 48 hrs by sulforhodamine B assay; outline: as §1
# T47D = test: Growth inhibition of human T47D cells at 10 uM after 48 hrs by sulforhodamine B assay; conditions: values are per cent of control
# SR [32] = test: Growth inhibition of human SR cells after 48 hrs by sulforhodamine B assay; outline: as §2
# M14 = test: Growth inhibition of human M14 cells after 48 hrs by sulforhodamine B assay; conditions: M14, 48 h; outline: as §1
# ACHN = test: Growth inhibition of human ACHN cells after 48 hrs by sulforhodamine B assay; outline: as §1
smiles,measurement,setting,value
COc1ccc(/C(C#N)=C/c2ccc3c(c2)OCCO3)cc1OC,GI50,[1],4.92 µM
same,GI50,[2],4.81 µM
same,GI50,MDA-MB-435,0.26 µM
same,"growth, % of control at 10 µM",[3],43.7%
same,"growth, % of control at 10 µM",CCRF-CEM [4],6.4%
same,"growth, % of control at 10 µM",MCF7 [5],20.1%
same,GI50,[6],2.16 µM
same,"growth, % of control at 10 µM",[7],-15.7%
same,"growth, % of control at 10 µM",[8],49.5%
same,GI50,[9],8.85 µM
same,"growth, % of control at 10 µM",[10],57.1%
same,GI50,A549,4.12 µM
same,GI50,A498,1.35 µM
same,GI50,SK-MEL-5,0.84 µM
same,"growth, % of control at 10 µM",[11],60.1%
same,"growth, % of control at 10 µM",SR [12],1.8%
same,"growth, % of control at 10 µM",NCI-H23 [13],46.8%
same,"growth, % of control at 10 µM",Malme-3M,51.8%
same,"growth, % of control at 10 µM",[14],66.7%
same,GI50,[15],9.4 µM
same,GI50,NCI-H522 [16],2.8 µM
same,GI50,CCRF-CEM [17],3.76 µM
same,GI50,786-0,3.88 µM
same,GI50,[18],1.04 µM
same,GI50,MDA-MB-231,4.69 µM
same,"growth, % of control at 10 µM",[19],21.3%
same,GI50,KM12,1.59 µM
same,GI50,[20],5.01 µM
same,"growth, % of control at 10 µM",NCI-H522 [21],-30.1%
same,"growth, % of control at 10 µM",[22],16.3%
same,GI50,NCI-H23 [23],6.61 µM
same,"growth, % of control at 10 µM",[24],31.6%
same,GI50,[25],2.71 µM
same,"growth, % of control at 10 µM",[26],39.3%
same,"growth, % of control at 10 µM",[27],19.6%
same,GI50,MDA-MB-468,1.11 µM
same,GI50,[28],4.57 µM
same,GI50,MCF7 [29],0.86 µM
same,GI50,[30],4.08 µM
same,GI50,[31],5.56 µM
same,"growth, % of control at 10 µM",T47D,31%
same,GI50,SR [32],0.93 µM
same,GI50,M14,1.63 µM
same,GI50,ACHN,7.61 µM

# — ChEMBL document CHEMBL3792365, “Dioxol and dihydrodioxin analogs of 2- and 3-phenylacetonitriles as potent anti-cancer agents with nanomolar activity against a variety of human cancer cells” (2016)
